The subject of data set [1] is Hepatitis B virus. The experiment in a line: Antiviral activity against Hepatitis B virus infected in human HepG2(2.2.15) cells assessed as inhibition of viral surface antigen secretion after 6 days by ELISA. The data set is classed as functional, organism-based. Particulars: HepG2 2.2.15, 144 h. Summed up:
(§1)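 HepG 2.2.15 cells in DMEM with 10% FBS, 37 °C, 5% CO2. Treated for 6 days with refeeding every other day. Culture medium centrifuged at 6000 g to clear debris. HBeAg or HBsAg measured by quantitative ELISA on a microplate reader. IC50 = concentration giving 50% inhibition of secretion. Mean of two independent experiments.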

Data set [2] relates to Hepatitis B virus. The experiment in a line: Antiviral activity against Hepatitis B virus infected in human HepG2(2.2.15) cells assessed as inhibition of viral DNA replication after 6 days by PCR analysis. The data set is classed as functional, organism-based. In short, it runs like this: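 HepG 2.2.15 cells in DMEM with 10% FBS, 5 mM L-glutamine, penicillin/streptomycin, 37 °C, 5% CO2; seeded 5 × 10^5 per well, medium changed every 2 days. Compound added after 6 days, refed every other day for 6 more days. HBV DNA by real-time PCR against a cloned HBV plasmid standard series. IC50 = 50% inhibition. Mean of two independent experiments.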

Data set [3] can be described thus: Selectivity index, ratio of CC50 for human HepG2(2.2.15) cells to IC50 for Hepatitis B virus infected in human HepG2(2.2.15) cells assessed as inhibition of viral e antigen secretion. In kind it is functional. Summed up:
(§2)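 Ratio of CC50 in HepG 2.2.15 cells to the IC50 for HBeAg or HBsAg secretion. Both values come from ELISA and cytotoxicity runs on the same cell line. Each input is the mean of two independent experiments.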

The subject of data set [4] is Hepatitis B virus. The experiment in a line: Antiviral activity against Hepatitis B virus infected in human HepG2(2.2.15) cells assessed as inhibition of viral e antigen secretion after 6 days by ELISA. The data set is classed as functional, organism-based. Particulars: HepG2 2.2.15, 144 h. In short, it runs like this: as §1
A general note: ELISA stands for enzyme-linked immunosorbent assay.

Data set [5] in a line: Selectivity index, ratio of CC50 for human HepG2(2.2.15) cells to IC50 for Hepatitis B virus infected in human HepG2(2.2.15) cells assessed as inhibition of viral surface antigen secretion. The data set is classed as functional. Summed up: as §2
Data set [6] can be described thus: Cytotoxicity against human HepG2(2.2.15) cells. In kind it is cell-based. In short, it runs like this:
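HepG 2.2.15 cells in DMEM with 10% FBS, 37 °C, 5% CO2. CC50 = concentration killing 50% of cells. Mean of two independent experiments.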

In data set [7] the test system is Nucleic Acid. As to the kind of experiment: Increase of preS1 promoter transcriptional activity in HBV infected in human HepG2(2.2.15) cells transfected with pGL3 at 0.02 mM by luciferase reporter gene assay relative to mock-treated control. Particulars: Hepatitis B virus. In kind it is cell-based. Summed up: (§3)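 HepG2 cells transfected with pGL3-based firefly luciferase constructs carrying HBV promoter or enhancer elements; pGL3 Basic as control, phRL-CMV Renilla as internal control. Treated with 0.02 mM; read by dual-luciferase assay. Fold activity = treated promoter activity / mock-treated activity. Triplicate samples.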
(In general: In a reporter assay the amount or activity of a reporter protein is the signal.)

A short description of data set [8]: Cytotoxicity against human HepG2(2.2.15) cells assessed as cell viability at 0.02 mM after 48 hrs by MTT assay. In kind it is cell-based. Particulars: read-out: Activity. (In general: Formazan colour is commonly taken as a measure of viable cells.)
Data set [9] in a line: Cytotoxicity against human HepG2(2.2.15) cells assessed as cell viability at 0.02 mM after 72 hrs by MTT assay. The data set is classed as cell-based. Particulars: read-out: Activity.
Data set [10] relates to Nucleic Acid. As to the kind of experiment: Increase of enhancer 1 transcriptional activity in HBV infected in human HepG2(2.2.15) cells transfected with pGL3 at 0.02 mM by luciferase reporter gene assay relative to mock-treated control. In kind it is cell-based. Particulars: Hepatitis B virus. In short, it runs like this: as §3
The subject of data set [11] is Nucleic Acid. As to the kind of experiment: Increase of enhancer 2 transcriptional activity in HBV infected in human HepG2(2.2.15) cells transfected with pGL3 at 0.02 mM by luciferase reporter gene assay relative to mock-treated control. In kind it is cell-based. Particulars: Hepatitis B virus. Summed up: as §3
Data set [12] deals with Nucleic Acid. As to the kind of experiment: Increase of core/pregenomic factor transcriptional activity in HBV infected in human HepG2(2.2.15) cells transfected with pGL3 at 0.02 mM by luciferase reporter gene assay relative to mock-treated control. Conditions: Hepatitis B virus. The data set is classed as cell-based. In short, it runs like this: as §3
The subject of data set [13] is Nucleic Acid. The experiment in a line: Inhibition of preS2 promoter transcriptional activity in human HepG2 cells transfected with pGL3 at 0.02 mM by luciferase reporter gene assay relative to mock-treated control. Particulars: Hepatitis B virus.
The subject of data set [14] is Nucleic Acid. As to the kind of experiment: Increase of X promoter transcriptional activity in HBV infected in human HepG2(2.2.15) cells transfected with pGL3 at 0.02 mM by luciferase reporter gene assay relative to mock-treated control. In kind it is cell-based. Conditions: Hepatitis B virus. Summed up:
as §3

Setting [15] is: Hepatitis B virus, HepG2 2.2.15, 144 h, read-out: IC50.

Calls of active or inactive are those of the source. The calls are words filed in the database; no cut-off is given here.

Broadly, the IC50 is the midpoint of a concentration-inhibition curve. In the case of `O=C(/C=C/c1ccc2c(c1)OCO2)OCCc1c(-c2ccccc2Cl)c2cc(Cl)ccc2[nH]c1=O`, the IC50 in the data set with Hepatitis B virus [1] amounted to 150 µM; in the data set on Hepatitis B virus [2] (setting [15]) it was 160 µM; with Hepatitis B virus [4], 220 µM. Also, the “Selectivity Index” value was more than 5.4 in [3] and more than 8.1 in [5].
As usually defined, the CC50 is the concentration at which the toxic effect on the cells reaches its halfway point. Low values mean greater toxicity to the cells, high ones lower toxicity to the cells. In the case of `COc1cccc(/C=C/C(=O)OCc2c(-c3ccccc3Cl)c3cc(Cl)ccc3[nH]c2=O)c1`, the IC50 with Hepatitis B virus [1] came out at 11 µM; in the data set with Hepatitis B virus [2] (setting [15]), 160 µM; in the data set with Hepatitis B virus [4] it was 18 µM. In addition, the “Selectivity Index” value is on record as more than 100 in [3] and more than 170 in [5]. This molecule also yielded a CC50 in data set [6] of more than 1800 µM.
Consider `COc1ccccc1/C=C/C(=O)OCCc1c(-c2ccccc2Cl)c2cc(Cl)ccc2[nH]c1=O`, for which the IC50 in the data set on Hepatitis B virus [1] is 61 µM; with Hepatitis B virus [2] (hepg2 2.2.15) it was “Not Active”; in the data set with Hepatitis B virus [4], 24 µM. Also, the “Selectivity Index” value is given as 32 in data set [3] and 13 in data set [5]. In data set [6], the CC50 was 770 µM.
Turning to `O=C(/C=C/c1ccc(C(F)(F)F)cc1)OCCc1c(-c2ccccc2Cl)c2cc(Cl)ccc2[nH]c1=O`, the IC50 with Hepatitis B virus [1] is 230 µM; with Hepatitis B virus [2] (hepg2 2.2.15) it was “Not Active”; in the data set with Hepatitis B virus [4] it was 19 µM. In addition, the entries for the “Selectivity Index” value in [3] and in [5] were more than 73 and more than 6.1, respectively. The molecule further came in with a CC50 in data set [6] of more than 1400 µM.
Consider `COc1ccc(/C=C/C(=O)OCCc2c(-c3ccccc3Cl)c3cc(Cl)ccc3[nH]c2=O)cc1OC`, for which the figures for the IC50 in the data set with Hepatitis B virus [1], in the data set with Hepatitis B virus [2] (hepg2 2.2.15) and in the data set on Hepatitis B virus [4] were 21 µM, “Not Active” and 57 µM, respectively. In addition, the figures for the “Selectivity Index” value in data set [3] and in data set [5] were more than 21 and more than 58, respectively. For the same molecule, the CC50 in [6] was more than 1200 µM.
On to `O=C(OCCc1c(-c2ccccc2Cl)c2cc(Cl)ccc2[nH]c1=O)c1ccc([N+](=O)[O-])cc1`, for which the IC50 is 1200 µM with Hepatitis B virus [1] and 1600 µM in the data set with Hepatitis B virus [4]. Moreover, the entries for the “Selectivity Index” value in data set [3] and in data set [5] were 1 and 1.4, respectively. Moreover, in data set [6], the CC50 was 1600 µM.
For the molecule `O=C(/C=C/c1ccccc1)OCCc1c(-c2ccccc2Cl)c2cc(Cl)ccc2[nH]c1=O`, the IC50 in the data set with Hepatitis B virus [1] came out at 30 µM; with Hepatitis B virus [4] it was 56 µM. Also, the figures for the “Selectivity Index” value in data set [3] and in data set [5] were 4 and 7.6, respectively. Besides, in data set [6], it took 230 µM to reach half-maximal cytotoxicity (CC50).
For `COc1cccc(/C=C/C(=O)OCCc2c(-c3ccccc3Cl)c3cc(Cl)ccc3[nH]c2=O)c1`, the fold change (FC) with Nucleic Acid [7] was determined as 4; with Nucleic Acid [10], 12; with Nucleic Acid [11], 14; in the data set on Nucleic Acid [12], 4; in the data set with Nucleic Acid [14] it was 4. The viability at 48 h, 20 µM in [8] stood at 95.2%. The viability at 72 h, 20 µM in data set [9] amounted to 80.4%. Further, the IC50 with Hepatitis B virus [1] was found to be 10 µM; in the data set on Hepatitis B virus [2] (setting [15]), 45 µM; in the data set on Hepatitis B virus [4], 26 µM. Also, the “Selectivity Index” value was more than 51 in data set [3] and more than 135 in [5]. The CC50 in [6] is more than 1300 µM. For the same molecule, the inhibition entry in the data set on Nucleic Acid [13] is “Active”.
In the case of `COc1ccc(/C=C/C(=O)OCCc2c(-c3ccccc3Cl)c3cc(Cl)ccc3[nH]c2=O)cc1`, the IC50 in the data set with Hepatitis B virus [1] is 490 µM; with Hepatitis B virus [2] (hepg2 2.2.15), “Not Active”; in the data set with Hepatitis B virus [4], 48 µM. Also, the “Selectivity Index” value is more than 25 in data set [3] and more than 2.5 in [5]. For the same molecule, the CC50 in data set [6] is more than 1200 µM.
As to `CCCC(=O)OCCc1c(-c2ccccc2Cl)c2cc(Cl)ccc2[nH]c1=O`, the IC50 with Hepatitis B virus [1] is 35 µM; in the data set on Hepatitis B virus [4], more than 52 µM. The “Selectivity Index” value in [3] is less than 1; in data set [5], 1.5. Also, in data set [6], the midpoint of cytotoxicity, the CC50, lay at 52 µM.
Take `COCC(=O)OCCc1c(-c2ccccc2Cl)c2cc(Cl)ccc2[nH]c1=O`: the IC50 with Hepatitis B virus [1] was 32 µM; in the data set on Hepatitis B virus [4] it was more than 74 µM. The “Selectivity Index” value in data set [3] was less than 1; in [5], 1.4. The CC50 in data set [6] came to 74 µM.
On to `O=C(/C=C/c1cccc(F)c1)OCCc1c(-c2ccccc2Cl)c2cc(Cl)ccc2[nH]c1=O`, for which the figures for the IC50 in the data set on Hepatitis B virus [1], in the data set with Hepatitis B virus [2] (setting [15]) and with Hepatitis B virus [4] were 33 µM, 110 µM and 27 µM, respectively. Further, the “Selectivity Index” value in [3] is on record as more than 58; in [5], more than 48. In addition, the CC50 in data set [6] is more than 1600 µM.
Take `COc1cccc(/C=C/C(=O)OCCCc2c(-c3ccccc3Cl)c3cc(Cl)ccc3[nH]c2=O)c1`: the values for the IC50 with Hepatitis B virus [1], with Hepatitis B virus [2] (hepg2 2.2.15) and with Hepatitis B virus [4] were 20 µM, “Not Active” and 28 µM, respectively. Also, the “Selectivity Index” value was more than 39 in [3] and more than 55 in [5]. The molecule also had a CC50 in data set [6] of more than 1100 µM.
As for `O=C(CCOc1ccccc1)OCCc1c(-c2ccccc2Cl)c2cc(Cl)ccc2[nH]c1=O`, the values for the IC50 with Hepatitis B virus [1] and in the data set on Hepatitis B virus [4] were 33 µM and 35 µM, respectively. Also, the “Selectivity Index” value in data set [3] is recorded as 1.3; in [5], 1.4. Besides, in data set [6], the midpoint of cytotoxicity, the CC50, lay at 46 µM.
`O=C(/C=C/c1cccc(C(F)(F)F)c1)OCCc1c(-c2ccccc2Cl)c2cc(Cl)ccc2[nH]c1=O`: the IC50 in the data set on Hepatitis B virus [1] worked out at 58 µM; with Hepatitis B virus [2] (setting [15]), 410 µM; in the data set on Hepatitis B virus [4] it was 22 µM. Moreover, the figures for the “Selectivity Index” value in [3] and in data set [5] were more than 63 and more than 24, respectively. Moreover, the CC50 in data set [6] is more than 1400 µM.
`CCOCC(=O)OCCc1c(-c2ccccc2Cl)c2cc(Cl)ccc2[nH]c1=O`: the results for the IC50 with Hepatitis B virus [1] and in the data set on Hepatitis B virus [4] were 95 µM and more than 130 µM, respectively. Moreover, the results for the “Selectivity Index” value in data set [3] and in [5] were less than 1 and 1.4, respectively. In data set [6], this molecule came in with a CC50 of 130 µM.

The values are drawn from ChEMBL document CHEMBL1649405, “Structure-activity relationships study of 6-chloro-4-(2-chlorophenyl)-3-(2-hydroxyethyl) quinolin-2(1H)-one derivatives as novel non-nucleoside anti-hepatitis B virus agents” (Eur J Med Chem, 2011).
